Series [1] is described as follows: n-octanol-water partition co-efficient, log P of the compound. It counts as physicochemical.
For series [2], the species on record is Homo sapiens. Nature of the series: Inhibition of p-gp in human MES-SA/DX5 cells assessed as increase in rhodamine 123 accumulation preincubated for 20 mins followed by rhodamine 123 addition and measured after 20 mins by flow cytometric method. Type of series: cell-based. The method in brief:
(§1)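 Cells in serum-free RPMI at 5 × 10^5 cells per ml (MES-SA/DX5 taken off doxorubicin one day before). Compound 20 min at 37 °C, then 5 μM rhodamine 123 for 20 min at 37 °C. Washed twice in ice-cold PBS, kept on ice. Flow cytometry at 488 nm excitation, 530 nm emission, 20 000 cells. Gmean fluorescence expressed as a ratio to untreated cells. Verapamil was the positive control.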

For another series, the system named is MES-SA. Nature of the series: Increase in rhodamine 123 accumulation in human MES-SA cells at 5 to 100 uM preincubated for 20 mins followed by rhodamine 123 addition and measured after 20 mins by flow cytometric method. Type of series: functional, cell-based. The method in brief: as §1
For series [3], the species on record is Homo sapiens. Nature of the series: Inhibition of p-gp in human MES-SA/DX5 cells assessed as potentiation of doxorubicin-induced cytotoxicity at 25 uM preincubated for 1.5 hrs followed by doxorubicin addition and measured after 48 hrs by MTT assay. Type of series: cell-based.
The species entered for series [4] is Homo sapiens. Nature of the series: Inhibition of p-gp in human MES-SA/DX5 cells assessed as potentiation of doxorubicin-induced cytotoxicity at 5 uM preincubated for 1.5 hrs followed by doxorubicin addition and measured after 48 hrs by MTT assay. Type of series: cell-based.
For series [5], the species on record is Homo sapiens. Nature of the series: Inhibition of p-gp in human MES-SA/DX5 cells assessed as increase in rhodamine 123 accumulation preincubated for 20 mins followed by rhodamine 123 addition and measured after 20 mins by fluorescence microscopic method. It counts as cell-based. The procedure, abridged:
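MES-SA/DX5 seeded at 2 × 10^5 cells per ml and grown two days at 37 °C. Compound at 25 μM for 20 min, then rhodamine 123 at 5 μM final for 20 min. Cells washed three times with ice-cold PBS and resuspended in cold PBS. Imaged by fluorescence microscopy with a blue filter (510–560 nm). Untreated cells served as control.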

The record followed here is ChEMBL document CHEMBL4261535, “Tetrahydroquinolinone derivatives as potent P-glycoprotein inhibitors: design, synthesis, biological evaluation and molecular docking analysis” (Medchemcomm, 2017).

The source made the active and inactive calls. No cut-off for these calls is given here.

Take `CC1=C(C(=O)OCc2cccnc2)C(c2cccs2)C2=C(CCCC2=O)N1` (stereo not given): the lipophilicity (logP) in series [1] amounted to 1.4. The inhibition entry in the series filed under Homo sapiens [2] was “Dose-dependent effect”. Moreover, in the series with MES-SA, the result was inactive. For the same compound, the inhibition result in the series filed under Homo sapiens [3] was “Active”.
In turn, `COc1ccc(C2C(C(=O)OCc3ccccn3)=C(C)NC3=C2C(=O)CCC3)cc1` (stereo not given) came in with a logP in series [1] of 1.9. Besides, the inhibition result in the series listed under Homo sapiens [2] is “Dose-dependent effect”. The result in the series on MES-SA was inactive. The inhibition entry in the series filed under Homo sapiens [4] was “Active”.
Turning to `CC1=C(C(=O)OCc2cccnc2)C(c2ccco2)C2=C(CCCC2=O)N1` (stereo not given), the lipophilicity (logP) in series [1] stood at 1.03. In addition, in the series listed under Homo sapiens [2], the inhibition result is “Dose-dependent effect”. Moreover, in the series with MES-SA, the result was inactive.
For the compound `CC1=C(C(=O)OCc2cccnc2)C(c2ccc([N+](=O)[O-])cc2)C2=C(CCCC2=O)N1` (stereo not given), the lipophilicity (logP) in series [1] came out at 1.51. The inhibition entry in the series listed under Homo sapiens [2] and in the series listed under Homo sapiens [5] was “Dose-dependent effect” in each case. Moreover, the outcome in the series with MES-SA was inactive. Besides, the inhibition entry in the series filed under Homo sapiens [3] is “Active”.
`CC1=C(C(=O)OCc2ccccn2)C(c2cccc([N+](=O)[O-])c2)C2=C(CCCC2=O)N1` (stereo not given) showed a logP in series [1] of 1.88. In addition, the inhibition result in the series listed under Homo sapiens [2] was “Dose-dependent effect”. Further, in the series with MES-SA, the outcome was inactive.
For `COc1cc(C2C(C(=O)OCc3ccccn3)=C(C)NC3=C2C(=O)CCC3)cc(OC)c1OC` (stereo not given), in that order: 2.17, “Dose-dependent effect” and “inactive”.
`CC1=C(C(=O)OCc2ccccn2)C(c2ccc(Cl)cc2)C2=C(CCCC2=O)N1` (stereo not given): the logP in series [1] came out at 2.24. The inhibition result in the series listed under Homo sapiens [2] was “Dose-dependent effect”. Further, the outcome in the series on MES-SA was inactive. Also, in the series listed under Homo sapiens [4], the inhibition entry was “Active”.
`CC1=C(C(=O)OCc2cccnc2)C(c2ccc(Cl)cc2)C2=C(CCCC2=O)N1` (stereo not given) returned a lipophilicity (logP) in series [1] of 1.87. In addition, in the series listed under Homo sapiens [2], the inhibition result was “Dose-dependent effect”. Further, the outcome in the series with MES-SA was inactive. Moreover, in the series filed under Homo sapiens [4], the inhibition entry is “Active”.
`CC1=C(C(=O)OCc2ccccn2)C(c2ccccc2[N+](=O)[O-])C2=C(CCCC2=O)N1` (stereo not given) displayed a logP in series [1] of 1.88. The outcome in the series on MES-SA was inactive. The inhibition result in the series filed under Homo sapiens [4] is “Active”. In addition, the inhibition result in the series filed under Homo sapiens [5] was “Dose-dependent effect”.
Compound `CC1=C(C(=O)OCc2ccccn2)C(c2ccc(C#N)cc2)C2=C(CCCC2=O)N1` (stereo not given) showed a log partition coefficient (logP) in series [1] of 1.73. The inhibition result in the series filed under Homo sapiens [2] and in the series listed under Homo sapiens [5] was “Dose-dependent effect” each time. Moreover, in the series on MES-SA, the outcome was inactive. Further, the inhibition result in the series filed under Homo sapiens [4] was “Active”.
As to `CC1=C(C(=O)OCc2ccccn2)C(c2ccccc2)C2=C(CCCC2=O)N1` (stereo not given), the logP in series [1] stood at 2.72. Further, in the series filed under Homo sapiens [2], the inhibition entry was “Dose-dependent effect”. In addition, in the series on MES-SA, the outcome was inactive.
In the same order, the values of `CC1=C(C(=O)OCc2cccnc2)C(c2ccc(C#N)cc2)C2=C(CCCC2=O)N1` (stereo not given) are 1.36, “Dose-dependent effect” and “inactive”.
Compound `CC1=C(C(=O)OCc2ccccn2)C(c2ccc([N+](=O)[O-])cc2)C2=C(CCCC2=O)N1` (stereo not given) came in with a logP in series [1] of 1.88. The inhibition entry in the series listed under Homo sapiens [2] and in the series filed under Homo sapiens [5] was “Dose-dependent effect” each time. In addition, in the series on MES-SA, the outcome was inactive. Further, the inhibition entry in the series filed under Homo sapiens [4] was “Active”.
In the case of `CC1=C(C(=O)OCc2ccccn2)C(c2cccc(O)c2)C2=C(CCCC2=O)N1` (stereo not given), the lipophilicity (logP) in series [1] turned out to be 1.58. For the same compound, the inhibition result in the series listed under Homo sapiens [2] is “Dose-dependent effect”. The result in the series with MES-SA was inactive.
For `CCCC1C(C(=O)OCc2ccccn2)=C(C)NC2=C1C(=O)CCC2` (stereo not given), in that order: 2.6, “Dose-dependent effect” and “inactive”.
In turn, `CC1=C(C(=O)OCc2cccnc2)C(c2cccc(O)c2)C2=C(CCCC2=O)N1` (stereo not given) registered a logP in series [1] of 1.21. In the series listed under Homo sapiens [2], the inhibition result was “Dose-dependent effect”. Besides, the outcome with MES-SA was inactive.
For `CC1=C(C(=O)OCc2ccccn2)C(c2cccs2)C2=C(CCCC2=O)N1` (stereo not given), in that order: 1.77, “Dose-dependent effect” and “inactive”.
Consider `CCCC1C(C(=O)OCc2cccnc2)=C(C)NC2=C1C(=O)CCC2` (stereo not given), for which the logP in series [1] turned out to be 2.23. In addition, the inhibition entry in the series filed under Homo sapiens [2] is “Dose-dependent effect”. For the same compound, the outcome with MES-SA was inactive.
In series [1], `CC1=C(C(=O)OCc2ccccn2)C(c2ccco2)C2=C(CCCC2=O)N1` (stereo not given) displayed a logP of 1.4. Further, in the series listed under Homo sapiens [2], the inhibition entry was “Dose-dependent effect”. In the series on MES-SA, the outcome was inactive.
In the case of `COc1ccc(C2C(C(=O)OCc3cccnc3)=C(C)NC3=C2C(=O)CCC3)cc1` (stereo not given), the logP in series [1] is 1.53. In addition, the inhibition result in the series filed under Homo sapiens [2] was “Dose-dependent effect”. Also, the result in the series on MES-SA was inactive.
With `CC1=C(C(=O)OCc2ccccn2)C(c2ccc(Br)cc2)C2=C(CCCC2=O)N1` (stereo not given), in series [1], the logP is 2.42. Moreover, the inhibition entry in the series filed under Homo sapiens [2] and in the series filed under Homo sapiens [5] was “Dose-dependent effect” throughout. For the same compound, the result in the series with MES-SA was inactive. In the series filed under Homo sapiens [4], the inhibition entry was “Active”.
`CC1=C(C(=O)OCc2cccnc2)C(c2ccccc2[N+](=O)[O-])C2=C(CCCC2=O)N1` (stereo not given) came in with a logP in series [1] of 1.51. Moreover, the outcome with MES-SA was inactive. In the series listed under Homo sapiens [3], the inhibition entry was “Active”. The inhibition result in the series filed under Homo sapiens [5] was “Dose-dependent effect”.
For the compound `CC1=C(C(=O)OCc2ccccn2)C(c2ccc(O)cc2)C2=C(CCCC2=O)N1` (stereo not given), in series [1], the logP is 1.58. Also, in the series listed under Homo sapiens [2], the inhibition result was “Dose-dependent effect”. In addition, in the series with MES-SA, the outcome was inactive.
`CC1=C(C(=O)OCc2cccnc2)C(c2ccc(Br)cc2)C2=C(CCCC2=O)N1` (stereo not given) returned a logP in series [1] of 2.05. Moreover, the inhibition entry in the series listed under Homo sapiens [2] is “Dose-dependent effect”. Also, the result in the series on MES-SA was inactive. The inhibition entry in the series listed under Homo sapiens [4] is “Active”.
In the case of `CC1=C(C(=O)OCc2cccnc2)C(c2ccccc2)C2=C(CCCC2=O)N1` (stereo not given), the logP in series [1] came to 2.35. The inhibition result in the series listed under Homo sapiens [2] was “Dose-dependent effect”. Moreover, in the series on MES-SA, the result was inactive.
